Source: PubChem (Broad Institute)
PGC1a Ac signal: compounds raising PGC1a acetylation signal, primary screen, PGC1a modulator project, cell-based, U2OS, AlphaScreen, signal-increasing mode | hit rate 0.21% among 350,000 | overnight | activation, % at 15.6 µM;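 active = every replicate reaching activation of at least 50%, whatever the mean replicate activation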;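 also: hits raise the AlphaScreen acetylation signal above neutral controls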
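System: flag-PGC1a/GCN5 U2OS cells / Input: 7000 cells/well / Compound: single test concentration per compound / Incubation: overnight compound treatment, 37 °C / Technique: AlphaScreen on lysates with anti-acetyl-lysine antibody, acceptor and donor beads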
Starred values were filed as active, the others as inactive. The entries come from a sample that favours hits as a whole.

SMILES | PGC1a Ac signal
CC1(C)CCC[C@]2(C)[C@H]3Cc4cc(O)ccc4O[C@]3(C)CC[C@@H]12 | 67*
CCOC(=O)C1(Cc2cccc(Cl)c2)CCCN(C(=O)c2cccnc2)C1 (centres undefined) | -97
CCCNC(=O)[C@H]1[C@H](CO)[C@H]2Cn3c(ccc(-c4ccccc4)c3=O)[C@H]2N1C(=O)C1CC1 | -41
N#Cc1c(C#N)c(O)c2ccccc2c1O | -46
CCOC(=O)CCc1c(C)c2ccc(O)cc2oc1=O | 74*
O=C(c1cccc(F)c1)N1CCN(C(=O)c2cc(-c3ccc(Cl)cc3Cl)on2)CC1 | -43
C[C@@H]1CN([C@H](C)CO)C(=O)c2cc(NS(C)(=O)=O)ccc2O[C@@H]1CN(C)S(=O)(=O)c1ccc(Cl)cc1 | -42
CC(C)(C)NS(=O)(=O)c1ccc(-c2csnn2)s1 | -61
Cc1cccc(NC(=O)c2ccc([N+](=O)[O-])o2)n1 | 66*
CCc1ccc(NC(=O)C2CC=CCC2C(=O)O)cc1 (centres undefined) | 82*
COc1ccc2c(c1)sc1nc(-c3ccccc3)cn12 | 71*
CN(C)CCNc1oc(COc2ccc(-c3ccccc3)cc2)nc1C#N | -58
COC(=O)C12OCC34C(CC5C(C)=C(O)C(=O)CC5(C)C3C(O)C1O)OC(=O)C(OC(=O)C=C(C)C)C24 (centres undefined) | -49
C=C1C(=O)C23CCC4C(C)(C(=O)OC)CCCC4(C)C2CCC1(O)C3 (centres undefined) | -76
O=C(C[C@H]1CC[C@@H](NS(=O)(=O)c2ccc(F)cc2)[C@H](CO)O1)N1CCN(c2ccccc2)CC1 | -50
Nc1cc(N)nc(SCC(=O)Nc2ccccc2N2CCOCC2)n1 | -41
CCOC(=O)/C(C#N)=C1/C(=O)N(Cc2ccccc2)c2ccccc21 | -73
COc1ccccc1C(=O)Nc1ccc2c(c1)nc(CCNC(=O)c1ccco1)n2C | 115*
Cc1cc(=O)[nH]c(NN)n1 | -50
COC(=O)C1=CN(Cc2ccc(OC)c(OC)c2)C=C(C(=O)OC)C1c1cccc(O)c1 | -74
CC(C)NC(=O)NCC[C@@H]1CC[C@H](NS(=O)(=O)c2ccc(-c3ccccc3)cc2)[C@@H](CO)O1 | 65*
CCc1cc(C=NC2CCCCC2)c(O)s1 | 61*
Nc1ccccc1Oc1ncc(C(F)(F)F)cc1Cl | -46
Oc1c(Cl)cc(CN2CCOCC2)c2cccnc12 | -44
Cc1nc([N+](=O)[O-])c(Br)n1CC(=O)c1ccc(Br)cc1 | -64
SMILES | PGC1a Ac signal
CCN1CCN(c2nnc(-c3ccccc3)c3ccccc23)CC1 | -46
CCOC(=O)CNC(=O)OC1CCN2Cc3ccccc3N=C12 (centres undefined) | -78
Cn1c(CCN2CCCCC2)nc2cc(NS(=O)(=O)c3ccccc3)ccc21 | 64*
CCC(C)(C)n1nnnc1CN(Cc1ccc(Cl)cc1)Cc1ccco1 | 82*
COc1ccc(/C=C/c2cc(-c3ccc(C)cc3)o[n+]2C)cc1 | 121*
COc1ccccc1N=C1NC(=O)/C(=C/c2ccc(N(C)C)cc2)S1 | 55*
COc1ccc(-c2cnc3c(c2)C(=O)N([C@H](C)CO)C[C@@H](C)[C@H](CN(C)C(=O)C2CCC2)O3)cc1 | -56
O=C(NCc1ccco1)c1scc2c1OCCO2 | -50
O=S1(=O)CC=C(CSC(=S)NC2CCS(=O)(=O)C2)C1 (centres undefined) | -47
Cn1c(O)c(C(C#N)=C2N=c3ccccc3=N2)c2ccccc21 | 72*
COc1ccc([N+](=O)[O-])c(S(=O)(=O)c2ccc(Cl)cc2)n1 | -45
O=C(Nc1ccccc1Cl)c1ccc([N+](=O)[O-])o1 | 66*
CCOC(=O)C1(N(CC)CC)Sc2cc(C)ccc2NC1=O (centres undefined) | 84*
NC(=O)COC(=O)CC(NC(N)=O)c1ccc(Cl)cc1 (centres undefined) | -107
O=C1c2ccccc2C(=O)N1c1ccc(Cc2ccncc2)cc1 | -56
C=CC(=O)N1C/C(=C/c2ccc(F)cc2)C(=O)/C(=C\c2ccc(F)cc2)C1 | -83
CCOC(=O)c1cn(-c2ccccc2)nc1-c1cccnc1 | 77*
O=C(Nc1ccc(-c2cn3c(n2)SCC3)cc1)c1ccc2ccccc2n1 | -40
O=C(/C=C/c1cccnc1)/C=C/c1cccnc1 | -81
O=C(CC1SC(=Nc2ccc3c(c2)OCCO3)NC1=O)Nc1ccc(F)cc1F (centres undefined) | 189*
O=C(Nc1ccc(F)cc1)C1CCCN1S(=O)(=O)c1cccc2nsnc12 (centres undefined) | -41
Cc1cc(C)nc(NC(=O)NS(=O)(=O)Nc2ccc(Br)cn2)n1 | -44
NS(=O)(=O)c1ccc(CCNC(=O)c2ccc3nc4ccc(Cl)cc4c(=O)n3c2)cc1 | 85*
C[C@H]1CCC/C=C/[C@@H]2C[C@H](O)C[C@H]2[C@H](O)[C@H](S(=O)c2ccc(O)cc2)CC(=O)O1 (some centres undefined) | -66
Cc1cccc(-c2ccc(C3[C@@H]4CN(Cc5cccc(F)c5)C[C@H]3N4)cc2)c1 (some centres undefined) | 59*
SMILES | PGC1a Ac signal
O=C(Nc1ccc2c(c1)C(=O)N(c1ccccc1)C2=O)c1cccs1 | -53
C[C@@H]1CN([C@H](C)CO)C(=O)c2cc(NS(=O)(=O)c3ccc(F)cc3)ccc2O[C@H]1CN(C)Cc1ccc(C(F)(F)F)cc1 | -56
Cc1ccccc1S(=O)(=O)NCC[C@@H]1CC[C@@H](NC(=O)C2CCOCC2)[C@H](CO)O1 | -58
CCCCN(C(=O)CCC(=O)Nc1cc(C)on1)C(C(=O)NC1CCCC1)c1ccc(OC)cc1 (centres undefined) | -46
O=C(CCl)Nc1ccc(N=Nc2ccccc2)cc1 | 101*
CC1=CC=CC2=NC(=O)CC(C)(C(=O)N(CC(=O)NC3CCCC3)c3ccccc3C)N12 (centres undefined) | 54*
O=C(C[C@@H]1C=C[C@@H](NC(=O)Nc2ccc(F)cc2)[C@@H](CO)O1)NCCN1CCCC1 | -48
O=C(Nc1ccc(Nc2ccncc2)cc1)c1ccc([N+](=O)[O-])cc1 | 70*
O=[N+]([O-])c1cc(-c2nnc(Nc3ccc(O)cc3)c3ccccc23)ccc1N1CCOCC1 | 129*
COc1cccc(N2C(=NC(=O)c3ccccc3)SC3CS(=O)(=O)CC32)c1 (centres undefined) | -41
CCOC(=O)CCS(=O)(=O)c1nc(-c2ccccc2)cc(C(F)(F)F)n1 | -68
CCOC(=O)COc1ccc(/C=C/[N+](=O)[O-])c(OCC(=O)OCC)c1 | 77*
CCOc1ccc(Nc2nc(NCc3ccco3)nc(N)c2[N+](=O)[O-])cc1 | -72
CCCN(C)C[C@H]1Oc2cc(C#Cc3ccc(OC)cc3)ccc2S(=O)(=O)N([C@@H](C)CO)C[C@H]1C | -49
C[C@@H](C(=O)Nc1nc2ccc(F)cc2s1)N1C(=O)C2CC=CCC2C1=O (some centres undefined) | -47
O=c1[nH][nH]c(-c2ccccc2)c1C=Nc1ccccc1Cl | -41
CCCOc1ccc2ccccc2c1/C=C1\SC(=O)NC1=O | -76
CN(C)c1ccc(Sc2ccc3nc(N)nc(N)c3c2)cc1 | -46
COc1cc(C(C)=O)ccc1OCC(O)CN1CCN(c2ccc(C)c(C)c2)CC1 (centres undefined) | -40
O=S(=O)(N[C@@H]1CC[C@@H](CCNS(=O)(=O)c2ccccc2Cl)O[C@H]1CO)c1ccccc1 | -62
Cc1ccc(CC(=O)N2CCN(c3ccc([N+](=O)[O-])cc3)CC2)cc1 | 113*
Cc1nnc(SCC(=O)N2CCC(c3noc4ccc(F)cc34)CC2)s1 | -57
CC(C)c1ccc(/C=C2\CC/C(=C\C=N\N(C)C)C2=O)cc1 | 57*
CCOCCOC(=O)C(C)Oc1ccc(Oc2nc(Cl)ccc2Cl)cc1 (centres undefined) | -88
O=C(C[C@H]1C[C@H]2c3cc(NC(=O)C4CCC4)ccc3O[C@H]2[C@H](CO)O1)NCc1ccc(-c2ccccc2)cc1 | -64
Cc1ccccc1CS(=O)(=O)c1nnc([C@H](CC(C)C)NC(=O)OC(C)(C)C)o1 | 74*
COc1cccc(-c2nn(-c3ccccc3)cc2CN(C)C(C)c2ccncn2)c1 (centres undefined) | -41
